# Reference: ChEMBL document CHEMBL1148114, “New antiinfective and human 5-HT2 receptor binding natural and semisynthetic compounds from the Jamaican sponge Smenospongia aurea” (J Nat Prod, 2002)
# Calls of active or inactive are those of the source. The calls are words filed in the database; no cut-off is given here.
# How the values were obtained:
# Plasmodium falciparum = experiment: Antimalarial activity against Plasmodium falciparum D6; format: functional, organism-based
# Vero = experiment: Cytotoxicity against african green monkey Vero cells at 4.76 ug/mL; format: cell-based; details: chlorocebus sabaeus
# In short: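 Vero (African green monkey kidney) cells exposed to compound at 4.76 µg/mL to assess cytotoxicity.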
# [1] = tested on: Mycobacterium tuberculosis; experiment: Antitubercular activity against Mycobacterium tuberculosis H37Rv at 6.25 ug/mL; format: functional
# [2] = tested on: Mycobacterium tuberculosis; experiment: Antitubercular activity against Mycobacterium tuberculosis H37Rv; format: functional; details: for MIC: Mycobacterium tuberculosis, H37Rv
# Homo sapiens = organism: Homo sapiens; experiment: Displacement of [3H]methylspiperone form human cloned dopamine 4.2 receptor
# [3] = Selectivity index, ratio of IC50 for african green monkey (Cercopithecus aethiops) Vero cells to IC50 for Plasmodium falciparum D6; format: toxicity, cell-based; details: read-out: Selectivity Index
# [4] = biological target: T1, 5-hydroxytryptamine receptor 2A (Homo sapiens, UniProt P28223); experiment: Displacement of [3H]methylspiperone form human cloned 5HT2A receptor expressed in african green monkey COS7 cells by scintillation spectroscopy; format: cell-based, COS-7
# T1 sequence (P28223 whole entry): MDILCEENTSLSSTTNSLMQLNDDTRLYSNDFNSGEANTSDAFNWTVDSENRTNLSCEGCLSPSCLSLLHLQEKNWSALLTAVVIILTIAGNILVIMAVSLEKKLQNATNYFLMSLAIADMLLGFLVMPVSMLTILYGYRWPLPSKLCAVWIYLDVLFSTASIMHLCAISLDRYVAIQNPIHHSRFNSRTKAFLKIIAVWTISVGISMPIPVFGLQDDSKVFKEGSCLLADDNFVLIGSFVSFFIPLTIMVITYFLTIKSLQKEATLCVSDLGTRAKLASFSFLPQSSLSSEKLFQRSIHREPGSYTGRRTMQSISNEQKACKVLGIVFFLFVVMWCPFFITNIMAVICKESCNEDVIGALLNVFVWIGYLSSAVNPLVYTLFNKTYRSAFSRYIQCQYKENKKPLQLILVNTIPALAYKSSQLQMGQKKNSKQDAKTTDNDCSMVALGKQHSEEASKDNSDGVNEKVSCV
# In short: (§1)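 Transiently CaPO4-transfected COS-7 membranes carrying human 5-HT2A ([3H]methylspiperone) or 5-HT2C ([3H]mesulergine); equilibrium competition in 50 mM Tris pH 7.4, 2 h at 25 °C; nonspecific binding with 10 µM mianserin; filtration on PEI-treated GF/C, scintillation counting. Compounds from 10 mM DMSO stock diluted ≥1:100. Triplicate points, three experiments; Ki via Cheng-Prusoff, geometric means.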
# [5] = biological target: T2, 5-hydroxytryptamine receptor 2C (Homo sapiens, UniProt P28335); experiment: Displacement of [3H]mesulergine form human cloned 5HT2C receptor expressed in african green monkey COS7 cells by scintillation spectroscopy; format: cell-based, COS-7; in short: as §1
# T2 sequence (P28335 whole entry): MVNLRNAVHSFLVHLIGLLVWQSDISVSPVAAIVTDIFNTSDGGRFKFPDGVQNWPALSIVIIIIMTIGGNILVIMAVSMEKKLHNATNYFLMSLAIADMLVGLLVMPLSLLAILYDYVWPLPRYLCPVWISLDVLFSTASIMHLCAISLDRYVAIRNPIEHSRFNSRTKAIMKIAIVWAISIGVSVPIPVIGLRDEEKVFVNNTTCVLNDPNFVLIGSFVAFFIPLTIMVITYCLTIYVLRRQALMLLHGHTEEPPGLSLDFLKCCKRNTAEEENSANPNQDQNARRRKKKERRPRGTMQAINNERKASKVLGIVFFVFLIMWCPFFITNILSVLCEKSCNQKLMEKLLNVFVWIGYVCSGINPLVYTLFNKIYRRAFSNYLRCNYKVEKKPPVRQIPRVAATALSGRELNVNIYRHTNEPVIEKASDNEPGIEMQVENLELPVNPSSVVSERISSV
# Plasmepsin II [6] = biological target: T3, Plasmepsin II (Plasmodium falciparum, UniProt P46925); experiment: Inhibition of Plasmodium falciparum plasmepsin-2 by FRET assay
# T3 sequence (P46925 whole entry): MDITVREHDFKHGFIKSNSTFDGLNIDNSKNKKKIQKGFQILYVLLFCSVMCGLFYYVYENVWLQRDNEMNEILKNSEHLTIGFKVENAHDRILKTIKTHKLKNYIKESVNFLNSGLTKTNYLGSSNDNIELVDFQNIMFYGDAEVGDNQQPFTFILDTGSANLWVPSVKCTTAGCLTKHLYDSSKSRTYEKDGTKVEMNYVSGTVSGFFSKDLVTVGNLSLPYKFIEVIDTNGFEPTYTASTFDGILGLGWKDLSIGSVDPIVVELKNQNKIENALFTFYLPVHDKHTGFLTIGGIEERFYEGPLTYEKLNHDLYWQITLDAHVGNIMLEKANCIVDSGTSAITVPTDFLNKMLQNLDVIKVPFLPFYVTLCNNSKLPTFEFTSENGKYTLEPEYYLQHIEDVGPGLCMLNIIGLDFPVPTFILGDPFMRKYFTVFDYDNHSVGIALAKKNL
# Plasmepsin II [7] = biological target: T3, Plasmepsin II; experiment: Inhibition of Plasmodium falciparum plasmepsin-2 by fluorescence polarization assay
# [8] = biological target: T1, 5-hydroxytryptamine receptor 2A; experiment: Displacement of [3H]methylspiperone form human cloned 5HT2A receptor expressed in african green monkey COS7 cells at 30 uM by scintillation spectroscopy; format: cell-based; details: cos-7
# In short: (§2)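 Single-point competition on transfected COS-7 membranes (human 5-HT2A with [3H]methylspiperone; 5-HT2C with [3H]mesulergine), 50 mM Tris pH 7.4, 2 h at 25 °C; 10 µM mianserin defines nonspecific binding; filter-bound radioactivity counted by scintillation. DMSO stock 10 mM, diluted at least 1:100 in assay.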
# [9] = biological target: T2, 5-hydroxytryptamine receptor 2C; experiment: Displacement of [3H]mesulergine form human cloned 5HT2C receptor expressed in african green monkey COS7 cells at 30 uM by scintillation spectroscopy; format: cell-based; details: cos-7; in short: as §2
# [10] = Plasmodium falciparum, D6, read-out: IC50
structure (smiles),measurement,setting,value
C[C@H]1CC[C@H]2C(C)(C)CCC[C@]23Oc2ccc(O)cc2C[C@]13C [AUREOL],IC50,Plasmodium falciparum,Not Active
same,Activity,Vero,Non-toxic
same,inhibition at 6.25 µg/mL,[1],31%
same,inhibition (INH),[2],31%
same,MIC,[2],> 6.25 µg/mL
same,Activity,Homo sapiens,inactive
CC(=O)Oc1ccc2c(c1)C[C@]1(C)[C@@H](C)CC[C@H]3C(C)(C)CCC[C@]31O2 [AUREOL ACETATE],IC50,Plasmodium falciparum,Not Active
same,Activity,Vero,Non-toxic
same,inhibition at 6.25 µg/mL,[1],34%
same,Activity,Homo sapiens,inactive
CN1C(=N)N(C)/C(=C/c2c[nH]c3cc(Br)ccc23)C1=O,IC50,Plasmodium falciparum; [10],0.34 µg/mL
same,Activity,Vero,Non-toxic
same,selectivity ratio,[3],> 14
same,Ki,[4],2 µM
same,Ki,[5],0.33 µM
same,Activity,Homo sapiens,inactive
CC/N=C1\N(C)C(=O)/C(=C\c2c[nH]c3ccccc23)N1C,IC50,Plasmodium falciparum,Not Active
same,Activity,Vero,Non-toxic
same,Ki,[4],1.7 µM
same,Ki,[5],3.5 µM
same,Activity,Homo sapiens,inactive
COc1ccc2c(c1)C[C@]1(C)[C@@H](C)CC[C@H]3C(C)(C)CCC[C@]31O2,IC50,Plasmodium falciparum,Not Active
same,Activity,Vero,Non-toxic
same,inhibition at 6.25 µg/mL,[1],53%
same,Activity,Homo sapiens,inactive
C[C@H]1CC[C@H]2C(C)(C)CCC[C@]23Oc2ccc(O)c(Cl)c2C[C@]13C,IC50,Plasmodium falciparum; [10],3.4 µg/mL
same,Activity,Vero,Non-toxic
same,selectivity ratio,[3],> 1.4
same,inhibition at 6.25 µg/mL,[1],38%
same,Activity,Homo sapiens,inactive
CN1C(=N)N/C(=C/c2c[nH]c3cc(Br)ccc23)C1=O,IC50,Plasmodium falciparum; [10],1.1 µg/mL
same,Activity,Vero,Non-toxic
same,selectivity ratio,[3],> 4.3
same,IC50,Plasmepsin II [6],53 µM
same,IC50,Plasmepsin II [7],66 µM
same,Ki,[4],> 100 µM
same,inhibition,"[4]; COS-7, concentration not given here",10%
same,Ki,[5],2.3 µM
same,Activity,Homo sapiens,inactive
O=C1C(=O)c2[nH]cc3c2C(=C1Br)NCC3 [MAKALUVAMINE O],IC50,Plasmodium falciparum; [10],0.94 µg/mL
same,Activity,Vero,Non-toxic
same,selectivity ratio,[3],> 5.1
same,Ki,[8],Not Active
same,Ki,[9],Not Active
same,Activity,Homo sapiens,inactive
C/N=C1\N(C)C(=O)/C(=C\c2c[nH]c3ccccc23)N1C [METHYLAPLYSINOPSIN],IC50,Plasmodium falciparum,Not Active
same,Activity,Vero,Non-toxic
same,Ki,[8],Not Active
same,Ki,[9],Not Active
same,Activity,Homo sapiens,inactive
C/N=C1\NC(=O)/C(=C\c2c[nH]c3ccccc23)N1C [ISOPLYSIN A],IC50,Plasmodium falciparum; [10],0.97 µg/mL
same,Activity,Vero,Non-toxic
same,selectivity ratio,[3],> 4.9
same,Ki,[8],Not Active
same,Ki,[9],Not Active
same,Activity,Homo sapiens,inactive
C[C@H]1CC[C@H]2C(C)(C)CCC[C@]23Oc2ccc(OC(=S)N(C)C)cc2C[C@]13C,IC50,Plasmodium falciparum; [10],0.087 µg/mL
same,Activity,Vero,Non-toxic
same,selectivity ratio,[3],> 55
same,inhibition at 6.25 µg/mL,[1],100%
same,inhibition (INH),[2],100%
same,MIC,[2],< 6.25 µg/mL
same,Activity,Homo sapiens,inactive
CN1C(=N)N/C(=C/c2c[nH]c3ccccc23)C1=O,IC50,Plasmodium falciparum,Not Active
same,Activity,Vero,Non-toxic
same,Ki,[8],Not Active
same,Ki,[9],Not Active
same,Activity,Homo sapiens,inactive
